The target in assay [1] is Cannabinoid receptor 1 (Homo sapiens) (UniProt P21554). The assay is described as follows: Displacement of [3H]CP55940 from cannabinoid CB1 receptor (unknown origin) expressed in HEK293 cells after 60 mins by liquid scintillation counting. The assay is classed as cell-based. The procedure, abridged:
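Membranes from HEK293 cells transiently transfected with CB1 (calcium phosphate), harvested 24 h post-transfection. […] At least nine test concentrations, 100 pM–100 μM. Nonspecific binding defined with 1 μM unlabeled CP55,940. Bound ligand kept below 10%. Filtration on GF/C. Duplicates, ≥3 independent experiments. KB and α obtained by nonlinear regression using the allosteric ternary complex model.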
For orientation: Loss of bound radioactivity is the signal in a displacement assay; it reports binding, not function.

The target is the same in assay [2]. The assay is described as follows: Allosteric modulation of cannabinoid CB1 receptor (unknown origin) expressed in HEK293 cells assessed as inhibition of CP55940-induced [35S]GTPgammaS binding after 60 mins by liquid scintillation counting. The assay is classed as functional, cell-based. Summed up: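 Membranes from HEK293 cells transiently expressing CB1 (calcium phosphate transfection, harvested 24 h) were used at 7.5 μg per assay. They were incubated 60 min at 30 °C in Tris pH 7.4, MgCl2, EGTA and NaCl with 0.1 nM [35S]GTPγS, 10 μM GDP, 0.1% BSA and CP55,940 (100 pM–100 μM), with or without modulator. Nonspecific binding was taken with 10 μM GTPγS. Read-out was filtration and scintillation counting, duplicates, ≥3 experiments.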
For orientation: GTPγS resists hydrolysis and so accumulates on activated G proteins.

The target is the same in assay [3]. The assay is described as follows: Positive allosteric modulation of cannabinoid CB1 receptor (unknown origin) expressed in HEK293 cells assessed as induction of ERK1/2 phosphorylation by Western blot analysis in presence of siRNA targeting beta-arrestin 1. The assay is classed as cell-based. Summed up: (§1)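 HEK293 cells were lipofectamine-transfected with CB1, with or without β-arrestin 1 siRNA (2.6 μg) or a nonsilencing control. After 24 h they were serum-starved for 18 h, with optional PTX at 5 ng/mL for 16 h at 37 °C. Cells were exposed 5 min to modulator (0–10 μM) plus 0.2 μM CP55,940 and lysed. 12 μg protein was run on 10% SDS-PAGE and immunoblotted for phospho-p44/42 and total p44/42.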
For orientation: A western blot detects proteins with antibodies after separation by electrophoresis.

The target is the same in assay [4]. The assay is described as follows: Positive allosteric modulation of cannabinoid CB1 receptor (unknown origin) expressed in HEK293 cells assessed as effect on ERK1/2 phosphorylation at 5 uM by Western blot analysis in absence of siRNA targeting beta-arrestin 1. The assay is classed as cell-based. The procedure, abridged:
as §1

For assay [5] the target is unchanged. Kind of assay: Positive allosteric modulation of cannabinoid CB1 receptor (unknown origin) expressed in HEK293 cells assessed as induction of ERK1/2 phosphorylation by Western blot analysis in absence of siRNA targeting beta-arrestin 1. The assay is classed as cell-based. The procedure, abridged:
as §1

Assay [6] shares this target. The assay is described as follows: Positive allosteric modulation of cannabinoid CB1 receptor (unknown origin) expressed in HEK293 cells assessed as induction of ERK1/2 phosphorylation at 0.05 to 10 uM in presence of CP55940 for 5 mins and pre-treated with PTX for 16 hrs by Western blot analysis. The assay is classed as cell-based. The procedure, abridged: as §1

The values below come from ChEMBL document CHEMBL3232862, “Optimization of chemical functionalities of indole-2-carboxamides to improve allosteric parameters for the cannabinoid receptor 1 (CB1)” (J Med Chem, 2014).

Activity calls are given as the source filed them. The calls are words filed in the database; no cut-off is given here.

Chain of Cannabinoid receptor 1 (Homo sapiens) (P21554 whole entry): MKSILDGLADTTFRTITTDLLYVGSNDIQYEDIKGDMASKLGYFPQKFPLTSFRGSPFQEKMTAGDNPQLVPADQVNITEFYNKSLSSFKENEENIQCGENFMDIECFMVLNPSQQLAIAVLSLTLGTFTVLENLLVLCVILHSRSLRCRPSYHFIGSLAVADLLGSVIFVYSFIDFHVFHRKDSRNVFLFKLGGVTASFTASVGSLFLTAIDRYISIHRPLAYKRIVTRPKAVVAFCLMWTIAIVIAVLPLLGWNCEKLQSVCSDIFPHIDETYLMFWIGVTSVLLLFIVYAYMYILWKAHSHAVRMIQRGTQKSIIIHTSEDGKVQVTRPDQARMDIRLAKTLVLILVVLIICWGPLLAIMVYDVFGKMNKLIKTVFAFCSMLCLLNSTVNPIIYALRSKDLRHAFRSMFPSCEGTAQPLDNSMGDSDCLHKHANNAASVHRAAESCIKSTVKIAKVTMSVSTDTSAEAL

For the compound `CCCCc1c(C(=O)NCCc2ccc(N(C)C)cc2)[nH]c2ccc(Cl)cc12`, the Kb in assay [1] stood at 209 nM.
Same read-out and setting: under `CCc1c(C(=O)NCCc2ccc(N(C)C)cc2)[nH]c2cc(F)ccc12` stands 1580 nM.
`CCCc1c(C(=O)NCCc2ccc(N(C)C)cc2)[nH]c2ccc(Cl)cc12` showed a Kb in assay [1] of 259 nM. The inhibition entry in assay [2] and in assay [5] was “Dose-dependent effect” each time. In addition, the inhibition entry in assay [3] was “inactive”. In addition, the result in assay [4] was Active.
Consider `CCCc1c(C(=O)NCCc2ccc(N3CCCCC3)cc2)[nH]c2ccc(Cl)cc12`, for which the Kb in assay [1] was 1750 nM.
Turning to `CCc1c(C(=O)NCCc2ccc(N(C)C)cc2)[nH]c2cc(Cl)ccc12`, the Kb in assay [1] was 3670 nM.
In the case of `CCCCCCc1c(C(=O)NCCc2ccc(N(C)C)cc2)[nH]c2ccc(Cl)cc12`, in assay [1], the Kb stood at 89.1 nM. The inhibition entry in assay [2] and in assay [5] was “Dose-dependent effect” in each case. Also, in assay [3], the inhibition result was “inactive”. Further, the outcome in assay [6] and in assay [4] was Active.
